Measured values of several laboratories.

Cn1cc(-c2ccc(S(=O)(=O)[C@@H]3C[C@@H](C(=O)NC4(C#N)CC4)N(C(=O)C4(C(F)(F)F)CC4)C3)c(C(F)(F)F)c2)cn1 — Tmax (human; plasma; oral; 100 mg; single dose, fasted, healthy volunteers): 4 h
Cc1nc(NC(=O)N2CCC[C@H]2C(N)=O)sc1-c1ccnc(C(C)(C)C(F)(F)F)c1 — Tmax (human; plasma; oral; 350 mg; patients): 1.77 h
C=CC(=O)N(C)CCOc1c(N)ncnc1-c1cc(F)cc(NC(=O)c2ccc(C3CC3)cc2F)c1C — Tmax (human; blood; oral; 5 mg; single dose, healthy volunteers): 0.52 h
CC(C)n1cc(C#N)c2cc(-n3cc(C(=O)O)cn3)ccc21 — Tmax (human; plasma; oral; 100 mg; multiple doses, once daily, steady state): 2.5 h
CC(C)(O)c1ccccc1-c1ccc2[nH]c(/C=C/c3ccc(C(F)(F)F)cc3)nc2c1 — Tmax (male human; plasma; oral; 2 mg; single dose, fasted): 3.94 h
CCc1nc(C(N)=O)c(Nc2ccc(N3CCC(N4CCN(C)CC4)CC3)c(OC)c2)nc1NC1CCOCC1 — Tmax (human; plasma; oral; 80 mg; multiple doses, patients): 4.03 h
CO[C@@H]1[C@H](OC(=O)N2CC(CCN3CCOCC3)C2)CC[C@]2(CO2)[C@H]1[C@@]1(C)O[C@@H]1CC=C(C)C — Tmax (human; plasma; subcutaneous; 3.6 mg; single dose, healthy volunteers): 0.25 h
c1cnc2ccc(Nc3nc(NC4CC4)c4nc[nH]c4n3)cc2c1 — Tmax (human; plasma; oral; 50 mg/m²; patients): 5 h
COc1cc(N2CCC(N3CCN(C)CC3)CC2)ccc1Nc1ncnc(Nc2ccccc2S(=O)(=O)C(C)C)n1 — Tmax (human; plasma; oral; 125 mg; multiple doses, patients): 2.97 h
C[C@@H](Nc1cc(F)cc(F)c1)c1cc(C(=O)N(C)C)cc2c(=O)cc(N3CCOCC3)oc12 — Tmax (human; plasma; oral; 300 mg; single dose, patients): 1.21 h
CC(C)(Sc1ccncc1-c1ccc(C#N)c2ccccc12)C(=O)O — Tmax (male human; plasma; oral; 10 mg; multiple doses, once daily): 1 h
CS(=O)(=O)CCC#N — Tmax (human; plasma; oral; 100 mg; single dose, fasted): 2 h
CCc1nc2c(C)cc(N3CCN(CC(=O)N4CC(O)C4)CC3)cn2c1N(C)c1nc(-c2ccc(F)cc2)c(C#N)s1 — Tmax (human; plasma; oral; 1000 mg; fed, healthy volunteers): 2 h
NS(=O)(=O)NCCNc1nonc1C(=NO)Nc1ccc(F)c(Br)c1 — Tmax (human; plasma; oral; 50 mg; multiple doses, once daily, steady state, patients): 2 h
COc1ccc([C@@H]2CN(C(=O)[C@@H](O)CO)C[C@@]2(C)[C@@H](C)O)cc1OC1CN(c2ccc(C)cn2)C1 — Tmax (human; plasma; oral; 20 mg; single dose, healthy volunteers): 1.5 h
C[C@@]1(c2cc(NC(=O)c3ccc(C#N)cn3)ccc2F)C=CSC(N)=N1 — Tmax (human; plasma; oral; 3 mg; single dose): 1.25 h
C#C[C@]1(COP(=O)(O)OP(=O)(O)OP(=O)(O)O)O[C@@H](n2cnc3c(N)nc(F)nc32)C[C@@H]1O — Tmax (human; plasma; oral; 5 mg; single dose): 9 h
